Legend:
DU-145 = experiment: Cytotoxicity against human DU145 cells after 48 hrs by SRB assay; assay type: functional, cell-based; settings: Homo sapiens, DU-145, 48 h; for CC50: read-out: LC50 (the source's name)
Summary of the method: (§1)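 Cells grown in RPMI 1640 with 10% FBS and penicillin/streptomycin at 37 °C and 5% CO₂, trypsinized, then seeded at 5 × 10³/well. After 18 h drug-free attachment, samples in DMSO/EtOH/PBS (0.5:0.5:99) were added for 48 h continuous exposure. Cells were fixed with cold TCA (1 h, 4 °C) and stained with SRB (10 min). Tris-solubilized stain read at 490 nm. Triplicate wells, mean ± SD; GI₅₀ derived.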

[1] = Cytotoxicity against human IGROV cells after 48 hrs by SRB assay; assay type: functional; settings: for CC50: read-out: LC50 (the source's name); summary of the method: as §1
[2] = Cytotoxicity against human IGROV-ET cells after 48 hrs by SRB assay; assay type: functional; settings: for CC50: read-out: LC50 (the source's name); summary of the method: as §1
SK-BR-3 = experiment: Cytotoxicity against human SKBR3 cells after 48 hrs by SRB assay; assay type: functional; settings: SK-BR-3, 48 h; for CC50: read-out: LC50 (the source's name); summary of the method: as §1
SK-MEL-28 = experiment: Cytotoxicity against human SK-MEL-28 cells after 48 hrs by SRB assay; assay type: functional, cell-based; settings: Homo sapiens, SK-MEL-28, 48 h; for CC50: read-out: LC50 (the source's name); summary of the method: as §1
A549 = experiment: Cytotoxicity against human A549 cells after 48 hrs by SRB assay; assay type: functional, cell-based; settings: Homo sapiens, A549, 48 h; summary of the method: as §1
K562 = experiment: Cytotoxicity against human K562 cells after 48 hrs by SRB assay; assay type: functional; settings: K562, 48 h; for CC50: read-out: LC50 (the source's name); summary of the method: as §1
PANC-1 = experiment: Cytotoxicity against human PANC1 cells after 48 hrs by SRB assay; assay type: functional; settings: PANC-1, 48 h; for CC50: read-out: LC50 (the source's name); summary of the method: as §1
HT-29 = experiment: Cytotoxicity against human HT29 cells after 48 hrs by SRB assay; assay type: functional, cell-based; settings: Homo sapiens, HT-29, 48 h; for CC50: read-out: LC50 (the source's name); summary of the method: as §1
LoVo [3] = experiment: Cytotoxicity against human LoVo cells after 48 hrs by SRB assay; assay type: functional; settings: for CC50: read-out: LC50 (the source's name)
LoVo [4] = experiment: Cytotoxicity against human doxorubicin resistant LoVo cells after 48 hrs by SRB assay; assay type: functional; settings: for CC50: read-out: LC50 (the source's name); summary of the method: as §1
HeLa = experiment: Cytotoxicity against human HeLa cells after 48 hrs by SRB assay; assay type: functional; settings: for CC50: read-out: LC50 (the source's name); summary of the method: as §1
[5] = Cytotoxicity against human HeLa-APL cells after 48 hrs by SRB assay; assay type: functional; summary of the method: as §1

SMILES | GI50 (DU-145; read-out: GI50) [nM] | CC50 (DU-145) [nM] | CC50 [1] [nM] | CC50 [2] [nM] | CC50 (SK-BR-3) [nM] | GI50 (SK-MEL-28; read-out: GI50) [nM] | CC50 (SK-MEL-28) [nM] | LC50 (A549) [nM] | GI50 (A549; read-out: GI50) [nM] | GI50 (K562) [nM] | TGI (K562) [nM] | CC50 (K562) [nM] | CC50 (PANC-1) [nM] | CC50 (HT-29) [nM] | GI50 (LoVo [3]) [nM] | TGI (LoVo [3]) [nM] | CC50 (LoVo [3]) [nM] | GI50 (LoVo [4]) [nM] | TGI (LoVo [4]) [nM] | CC50 (LoVo [4]) [nM] | also measured
C/C=C1\NC(=O)[C@H](Cc2cccc(Cl)c2)NC(=O)[C@@H](C(C)C)NC(=O)[C@@H]([C@H](C)CC)NC(=O)[C@H](NC(=O)[C@H](NC(=O)[C@H](CCCN)NC(=O)[C@H]2CCCN2C(=O)[C@H](NC(=O)[C@@H](NC(=O)[C@@H](NC(=O)[C@H](NC(=O)CCCC(C)C)C(C)C)[C@@H](C)O)C(C)C)C(C)C)[C@H](C)CC)[C@H](C)OC(=O)[C@H](C(C)C)NC1=O | 100 | 305 | 48.5 | 163 | 48.3 | 183 | 738 | 911 | 194 | 867 | 1220 | 1730 | 1700 | 153 | 18.5 | 27.9 | 69.1 | 40.8 | 35.7 | 340 | GI50 (DU-145): 173 nM; GI50 [1]: 44.7 nM; GI50 ([1]; read-out: GI50): 41 nM; TGI [2]: 97 nM; GI50 ([2]; read-out: GI50): 71.2 nM; GI50 (SK-BR-3): 41.9 nM; GI50 (SK-BR-3; read-out: GI50): 49.6 nM; GI50 (SK-MEL-28): 313 nM; GI50 (A549): 429 nM; GI50 (PANC-1): 869 nM; TGI (PANC-1): 1700 nM; GI50 (HT-29): 40.2 nM; TGI (HT-29): 42.5 nM; GI50 (HeLa): 98.3 nM; TGI (HeLa): 131 nM; CC50 (HeLa): 256 nM; GI50 [5]: 191 nM; LC50 (concentration giving 50% net cell kill) [5]: 275 nM; TGI [5]: 172 nM
C/C=C1\NC(=O)[C@@H]2Cc3ccccc3CN2C(=O)[C@@H](C(C)C)NC(=O)[C@@H]([C@H](C)CC)NC(=O)[C@H](NC(=O)[C@H](NC(=O)[C@H](CCCN)NC(=O)[C@H]2CCCN2C(=O)[C@H](NC(=O)[C@@H](NC(=O)[C@@H](NC(=O)[C@H](NC(=O)CC[C@@H](C)CC)C(C)C)[C@@H](C)O)C(C)C)C(C)C)[C@H](C)CC)[C@H](C)OC(=O)[C@H](C(C)C)NC1=O | 4160 | 1930 | 7450 | 572 | 296 | 1620 | 2090 | 1200 | 1750 | 4890 | 4260 | 2680 | 2010 | 726 | 2820 | 2910 | 3030 | 718 | 1250 | 1820 | TGI (DU-145): 3830 nM; TGI (SK-BR-3): 1900 nM; GI50 (SK-BR-3; read-out: GI50): 2300 nM; TGI (SK-MEL-28): 1930 nM; TGI (A549): 1440 nM; CC50 (HeLa): 1140 nM; LC50 (concentration giving 50% net cell kill) [5]: 1190 nM
C/C=C1\NC(=O)[C@H](Cc2cccs2)NC(=O)[C@@H](C(C)C)NC(=O)[C@@H]([C@H](C)CC)NC(=O)[C@H](NC(=O)[C@H](NC(=O)[C@H](CCCN)NC(=O)[C@H]2CCCN2C(=O)[C@H](NC(=O)[C@@H](NC(=O)[C@@H](NC(=O)[C@H](NC(=O)CC[C@@H](C)CC)C(C)C)[C@@H](C)O)C(C)C)C(C)C)[C@H](C)CC)[C@H](C)OC(=O)[C@H](C(C)C)NC1=O | 1380 | 1070 | 676 | 505 | 110 | 1580 | 1290 | 1210 | 1760 | 4920 | 4290 | 2690 | 2010 | 657 | 751 | 1190 | 1930 | 390 | 391 | 393 | TGI (DU-145): 1210 nM; GI50 [2]: 855 nM; GI50 ([2]; read-out: GI50): 1710 nM; TGI (SK-MEL-28): 1430 nM; TGI (A549): 1450 nM; GI50 (HT-29): 1290 nM; TGI (HT-29): 1020 nM; GI50 (HeLa): 1590 nM; TGI (HeLa): 1290 nM; CC50 (HeLa): 1070 nM; GI50 [5]: 1770 nM; LC50 (concentration giving 50% net cell kill) [5]: 1130 nM; TGI [5]: 1420 nM
